# Screening results deposited in PubChem BioAssay by several laboratories.
# This is a sample that favours compounds with a hit; in the whole collection about 2.1% have one here.
# RanGTP-Impb inh = disruptors of Ran-importin-beta complex formation – biochemical, FRET, CFP-Ran, YFP-importin-beta, homogeneous, primary screen | 300,000 tested, 1.1% active | cell-free CFP-Ran/YFP-importin-beta FRET ratio | inhibition, % (concentration not given with the values) | AID 2216;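 active = more than half of the replicate wells show a fall in the fluorescence ratio signal beyond about 16%, limit read from the data, passing the limit was not always enough; inconclusive = exactly half of the replicate wells pass the set limit; inactive = fewer than half of replicates pass the limit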;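 note: 0% = DMSO wells and 100% = Ran loaded with GDP instead of GTP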
# Hck Nef HTS = inhibitors of human Hck kinase activated by Nef | P08631 | Recombinant Hck-YEEI plus Nef, Z-Lyte FRET kinase assay | inhibition, % at 20 µM | 220,000 tested, 0.68% active | AID 463187;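 active = Hck-Nef kinase inhibition above about 50%, limit read from the data; inactive = inhibition below that limit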;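 note: 0% = DMSO with Hck plus Nef and 100% = Hck alone without Nef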
# Target sequence (P08631 whole entry, looked up): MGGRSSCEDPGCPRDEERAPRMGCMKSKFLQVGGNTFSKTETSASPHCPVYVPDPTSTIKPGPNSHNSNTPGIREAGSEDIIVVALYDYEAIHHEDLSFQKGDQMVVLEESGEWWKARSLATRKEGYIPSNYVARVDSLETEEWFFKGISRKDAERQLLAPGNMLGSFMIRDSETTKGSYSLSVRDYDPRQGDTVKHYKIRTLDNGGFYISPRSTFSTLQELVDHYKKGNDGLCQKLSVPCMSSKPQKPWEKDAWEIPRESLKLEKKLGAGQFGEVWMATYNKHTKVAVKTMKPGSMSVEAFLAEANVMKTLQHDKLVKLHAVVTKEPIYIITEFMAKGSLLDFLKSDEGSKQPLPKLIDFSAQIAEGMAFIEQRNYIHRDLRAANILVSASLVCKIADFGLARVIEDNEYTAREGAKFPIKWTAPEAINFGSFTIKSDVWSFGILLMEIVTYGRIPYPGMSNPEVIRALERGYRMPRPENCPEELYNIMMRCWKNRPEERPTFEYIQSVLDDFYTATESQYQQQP
# Runt-SMMHC FRET = inhibitors of human RUNX1 Runt domain binding to CBFb-SMMHC. 220,000 tested, 0.74% active. Cerulean-Runt/Venus-CBFb-SMMHC FRET ratio 530/480, 1 h. AID 1434. inhibition, % at 20 µM;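 active = mean inhibition across duplicate retests at 20 µM reaching about 50%, limit read from the data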;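 note: 0% = DMSO wells and 100% = wells with excess untagged CBFb-SMMHC; inhibitors lower the FRET ratio by blocking Runt binding to CBFb-SMMHC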
# Runt-CBFb FRET = inhibitors of human RUNX1 Runt domain binding to CBFb; Cerulean-Runt/Venus-CBFb FRET ratio 530/480, 1 h; Q01196+Q13951; inhibition, % at 20 µM; 220,000 tested, 0.46% active;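 active = inhibition over about 50% at 20 µM in the single-dose screen, limit read from the data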;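 note: 0% = DMSO wells and 100% = excess unlabeled CBFb competitor control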
#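 Schedule: protein complex preformed 1 h, compound exposure 1 h, room temperature, dark; test system: Cerulean-labeled Runt domain protein; amount: 100 nM per protein; buffer or medium: Tris 50 mM pH 7.5, KCl, K2SO4, 0.01% BSA; read-out: loss of energy transfer signal; detection: FRET fluorescence; controls: 5 µM unlabeled CBFb as full-inhibition high control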
# p-CIP stab down = lowers stability of the mouse p/CIP coactivator protein | Q05BA5 | F442A p/CIP-EGFP cells, EGFP fluorescence, 16 h | decrease of EGFP signal, % at 10 µM | 290,000 tested, 0.01% active;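 active = EGFP signal decrease of at least 30% at 10 µM or well 3 SD below plate mean, unless failing retest; inactive = the rest, including hits failing retest or dose response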
# DSG3 Ab inh = blocks pemphigus antibody binding to human desmoglein-3; P32926; DSG3-coupled beads, scFv-anti-DSG3-GFP binding, flow cytometry; stronger effect = lower value; binding (percent of control), % at 10 µM; 310,000 tested, 0.48% active;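 active = binding more than 3 SD below its plate's average and above zero; inconclusive = below that plate limit but binding exactly zero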;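 note: hits lower antibody fragment binding to DSG3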
# Numbers without * were called inactive; ? = inconclusive; · = no result given; ! = a repeat was not active.
SMILES,RanGTP-Impb inh,Hck Nef HTS,Runt-SMMHC FRET,Runt-CBFb FRET,p-CIP stab down,DSG3 Ab inh
COC(=O)c1cc(S(=O)(=O)N2CCN(c3cccc(Cl)c3)CC2)c[nH]1,2,·,·,·,-2,104
Cc1cc(C)c2cc(C#N)c(NCCCNC(=O)c3ccncc3)nc2c1,·,·,·,·,·,99
Nc1c2c(nc3ccccc13)CCCC2,4,-5,1,0,0,102
COCCCn1c(=N)c(C(=O)NCC2CCCO2)cc2c(=O)n3cccc(C)c3nc21 (configuration not stated),177*,196*,60*,19,5,103
O=C1C=C(c2cnc3ccccc3c2)C[C@@H](c2ccc3c(c2)OCO3)C1,·,·,·,·,·,99
COc1ccccc1N(C)C(=O)c1cc(S(=O)(=O)N2CCCC2)cn1C,3,·,·,·,-4,96
COC(=O)COc1coc(CN2CCN(c3cccc(Cl)c3)CC2)cc1=O,1,·,·,·,-5,109
COc1cc(C(=O)NCC2CCCO2)ccc1OCc1ccc(Cl)cc1Cl (configuration not stated),5,·,·,·,·,81*
O=C(Nc1ccc(N2CCOCC2)cc1)c1ccc2nc(-c3ccco3)c(-c3ccco3)nc2c1,?,11,-27,10,2,2.0*
O=C(CNC(=O)/C=C/c1ccco1)N=Nc1c(O)[nH]c2ccccc12,?,·,·,·,0,45*
CCCCn1c(-c2cccs2)nc2nc3ccccc3nc21,3,20,158*,19,-12,100
CCOC(=O)Nc1sc(NS(=O)(=O)c2ccc(C)cc2)nc1C,1,-2,4,4,3,73*
c1ccn2c(c1)nc1c2nc2ccccn21,-4,66*,72*,20,-2,100
COc1cccc(CN2CC(C(=O)N3CCCO3)CCC2=O)c1 (configuration not stated),3,·,·,·,-2,97
CCn1c(-c2cccs2)nc2ccccc21,6,-11,-4,0,1,101
O=C(Nc1cccc(NC(=O)c2ccco2)c1)c1ccc([N+](=O)[O-])cc1,75*,5,-2,0,-4,102
Cc1ccc2nc3c(cc(C#N)c(=O)n3CC3CCCO3)c(=O)n2c1 (configuration not stated),·,189*,65*,52*,-17,·
N#Cc1cc2c(=O)n3ccccc3nc2n(Cc2cccnc2)c1=O,74*,·,·,·,·,96
CCC(CC)c1nnc(NC(=O)c2ccc3ccccc3n2)s1,3,-1,2,0,2,13*
O=S(=O)(c1cccs1)N1CCN(c2ccccn2)CC1,?,-1,-5,0,-10,80*
O=C(CN1C(=O)c2ccc([N+](=O)[O-])cc2C1=O)NCc1ccc(C(=O)O)cc1,0,·,·,·,-12,105
CC(=O)c1c[nH]c(C(=O)NC2CCCCCC2)c1,-2,·,·,·,0,101
O=C(Nc1nccs1)c1ccc(-c2cccc([N+](=O)[O-])c2)o1,?,41,-16,-3,-13,64*
O=C(NCC1CCCO1)c1cc2ccccc2nc1Cl (configuration not stated),7,7,-2,1,-6,86
CCOc1ccc(N(CC(=O)NCCSCc2ccco2)S(=O)(=O)c2ccc(F)cc2)cc1,0,·,·,·,-2,98
SMILES,RanGTP-Impb inh,Hck Nef HTS,Runt-SMMHC FRET,Runt-CBFb FRET,p-CIP stab down,DSG3 Ab inh
COc1ccc([N+](=O)[O-])cc1N(CC(=O)NCCC1=CCCCC1)S(C)(=O)=O,-3,2,0,-1,-4,126
CCOC(=O)c1sc2nc3c(SCCC(=O)O)cc(C(=O)c4cc(OC)ccc4O)cn3c(=O)c2c1C,1,13,-11,-4,-107,55*
O=c1c2ccc(F)cc2sn1-c1ccccc1,·,·,·,·,·,50*
CCc1c(C)c(C#N)c2nc3ccccc3n2c1NCC1CCCO1 (configuration not stated),7,21,65*,35,1,·
CCN1CCN(C2=CC3=CC(=C(C#N)C#N)CCC3CC2)CC1 (configuration not stated),·,0,86*,-115,-808,469
CC(OC(=O)c1cc2sccc2n1C)C(=O)NCc1ccc(F)cc1 (configuration not stated),5,1,-10,0,2,99
Cc1ccc2nc3c(cc(C#N)c(=O)n3-c3nccs3)c(=O)n2c1,191*,185*,65*,12,3,?
N#CC1=C(N)SC(N)=C(C#N)C1c1c(Cl)cccc1Cl,10,14,43,15,2,106
C/C(=N\NC(=O)Cc1ccccc1)c1cccs1,-5,1,1,0,-12,78*
CCOC(=O)CSc1nnc(-c2ccccc2NC(=O)c2ccccc2)o1,-1,0,-10,0,2,69*
Cc1cccn2c(=O)c3cc(C(=O)NCCN4CCOCC4)c(=N)n(CCc4ccccc4)c3nc12,185*,61*,41,11,-23,105
CCN(CC)CCNC(=O)c1ccc(NC(=O)c2cccc(-n3cnnn3)c2)cc1,·,·,·,·,·,115
Cc1cc(C)cc(C(=O)N2CCC3(CC2)NCCc2[nH]cnc23)c1,3,·,·,·,-7,119
CC(=O)c1cccc(NC(=O)C2CCN(S(=O)(=O)c3c(C)n[nH]c3C)CC2)c1,0,3,0,100*,-11,99
Cc1ccc2nc(N3CCN(C(=O)CCC(=O)O)CC3)nc(-c3ccccc3)c2c1,30*,·,·,·,-15,93
Cc1ccccc1C(=O)Nc1nnc(S(=O)(=O)N2CCCCCC2)s1,4,·,·,·,6,-6.6*
Cc1c(O)cc2c(c1O)C(=O)CC(c1ccc(O)cc1)O2 (configuration not stated),3,34,0,1,-8,77*
CC1CN(CC(=O)Nc2ccc(S(N)(=O)=O)cc2)CC(C)O1 (configuration not stated),0,·,·,·,-11,86
CC(=O)N1CC(C(=O)Nc2ccc3c(c2)OCO3)Oc2ccccc21 (configuration not stated),·,·,·,·,·,127
CCn1nc(NC(=O)c2ccncc2)c2cc3cccc(C)c3nc21,?,2,16,7,-6,93
Cc1cc(C)c(C)c(S(=O)(=O)N2CCC(C(=O)Nc3ccc(S(=O)(=O)N4CCOCC4)cc3)CC2)c1C,2,·,·,·,-28,99
COc1ccc(NC(=O)CCS(=O)(=O)c2ccc3nc(C)sc3c2)cc1OC,0,·,·,·,7,105
Nc1nnnn1/N=C/c1ccc(O)cc1,-3,0,0,-1,-7,94
CCOC(=O)c1cnc2cc(F)c(F)cc2c1N1CCOCC1,5,·,·,·,2,101
COc1ccc(C(=O)CCc2ccccc2)c(O)c1,-3,·,·,·,·,107
CCCCCn1c(=O)[nH]c2c(c1=O)CCC2,2,0,-4,-6,-9,-1.0*
